In publication PMC6102747 (Molecular Medicine Reports, 2018):
Several values for one entry are separate records, joined by “and”; a condition that tells them apart may be missing. Identical values can stand only once. Like-named read-outs stand apart in the source and are kept apart here.

What was measured:
[1] = tested on: Cyp3a2; experiment: RT-qPCR mRNA expression in small intestine and liver; format: in vivo, rats; conditions: KET 75 mg/kg i.g. 7 days, vs control, P<0.001
[2] = tested on: Cyp3a1; experiment: as above; format: in vivo, rats; conditions: KET 75 mg/kg i.g. 7 days, vs control, P<0.001
[3] = tested on: Mdr1; experiment: RT-qPCR mRNA expression in small intestine and liver; format: in vivo, rats; conditions: VER 4 mg/kg i.g. 7 days, vs control, P<0.001
Outline: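 Rats, 3 per group, dosed once daily for 7 days: phosphate buffer 5 ml/kg i.v., test compound 2.5/5/10 mg/kg i.v. in phosphate buffer, ketoconazole 75 mg/kg i.g. in olive oil, or verapamil 4 mg/kg i.g. in water. Olive oil 5 ml/kg gavaged 30 min after day-7 dose. Killed 24 h post-dose after overnight fast; liver and intestinal mucosa snap-frozen. qPCR: 40 cycles, 58°C annealing; 2−ΔΔCq.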

[4] = tested on: P-gp; experiment: Western blot protein expression in small intestine and liver; format: in vivo, rats; conditions: rat, in vivo
[5] = healthy volunteers, cited from earlier work

## CC(=O)N1CCN(c2ccc(OCC3COC(Cn4ccnc4)(c4ccc(Cl)cc4Cl)O3)cc2)CC1 (stereo not shown) [KET, ketoconazole, reference compound]
[1]; liver
  decrease in Cyp3a2 mRNA expression: 87.39%
[1]; small intestine
  decrease in Cyp3a2 mRNA expression: 70.09%
[2]; liver
  decrease in Cyp3a1 mRNA expression: 78.64%
[2]; small intestine
  decrease in Cyp3a1 mRNA expression: 78.27%

## COc1ccc(CCN(C)CCCC(C#N)(c2ccc(OC)c(OC)c2)C(C)C)cc1OC (stereo not shown) [VER, verapamil, reference compound]
[3]; liver
  decrease in Mdr1 mRNA expression: 84.33%
[3]; small intestine
  decrease in Mdr1 mRNA expression: 65.32%
[4]
  decrease in P-gp protein expression: 85.02% and 84.54%

## O=c1c(O)c(-c2ccc(O)c(O)c2)oc2cc(O)cc(O)c12 [quercetin]
[5]; CsA 30 min following quercetin administration
  increase in AUC of CsA: 36%
[5]; CsA 3 days following quercetin administration
  increase in AUC of CsA: 47%
[5]; co-administration of quercetin (5 mg/kg) and CsA
  increase in AUC of CsA: 18%
